This is a sample that favours compounds with a hit; in the whole collection about 1.8% have one here.
mABHD4 FP: inhibitors of mouse ABHD4; 370,000 tested, 0.54% active; inhibition, % at 8.92 µM; Q8VD66; purified mABHD4, FP-Rh probe fluorescence polarization; AID 720543;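 active = inhibition exceeding the mean over every tested compound plus 3 SD, cut at about 30% in these data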;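 note: 0% = plate median of compound wells and 100% = S159A mutant with DMSO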
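Material: mouse ABHD4 enzyme, wild type; Benchmarks: S159A mutant high control, sample median low control; Buffer or medium: HEPES pH 7.0, NaCl, Pluronic buffer; Signal: fluorescence polarization; Read-out: percent inhibition of probe binding, normalized to plate controls; Timing: pre-incubation 45 min, probe exposure 60 min, at 25 °C; Dosing: 8.92 µM, single dose.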
Tn6 DDE FP: DD(E)-Tn6 binding inhibition, primary FP screen; Fibrin DD(E) TRITC-Tn6 fluorescence polarization displacement; 370,000 tested, 0.21% active; P02675; inhibition, % at 8.3 µM;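 active = inhibition above a per-campaign cutoff: mean of compounds within control limits plus 3 SD, cut at about 15% in these data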;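 note: 0% = median of all compound wells on the plate and 100% = blocking peptide control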
Target sequence (P02675 whole entry, looked up): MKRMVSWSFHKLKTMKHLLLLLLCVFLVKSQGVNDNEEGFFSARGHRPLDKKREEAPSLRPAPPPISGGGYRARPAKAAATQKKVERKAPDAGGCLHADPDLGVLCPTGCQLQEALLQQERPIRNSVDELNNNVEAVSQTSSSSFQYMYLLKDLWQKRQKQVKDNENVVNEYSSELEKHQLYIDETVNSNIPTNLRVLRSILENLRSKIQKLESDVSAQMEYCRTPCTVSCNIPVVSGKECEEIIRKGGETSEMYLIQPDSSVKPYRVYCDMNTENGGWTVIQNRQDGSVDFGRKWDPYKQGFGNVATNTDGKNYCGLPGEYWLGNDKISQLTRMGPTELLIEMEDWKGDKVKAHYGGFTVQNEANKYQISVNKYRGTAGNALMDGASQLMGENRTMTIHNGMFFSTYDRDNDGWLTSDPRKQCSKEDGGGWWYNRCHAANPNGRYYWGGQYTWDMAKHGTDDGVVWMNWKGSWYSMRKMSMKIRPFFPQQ
TCR-CD3 inh: blocks the human TCR-CD3 interaction; TAMRA-labeled TCR probe fluorescence, biochemical; inhibition, % at 9.4 µM; 360,000 tested, 0.37% active; AID 651800;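 note: recombinant mutant TCR 2C K166C tagged with TAMRA read by polarization; 0% = receptor in buffer alone and 100% = receptor with positive control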
DDE Tn7 FP inh: inhibitors of Tn7 peptide binding to human fibrin DD(E). P02675. FP displacement of FITC-Tn7 peptide from fibrin DD(E); 0% = median of compound wells per plate. inhibition, % at 8.3 µM. 370,000 tested, 0.13% active. AID 720508;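 active = inhibition above the mean of compounds falling within the control limits plus 3 SD of them, cut at about 14% in these data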;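 note: 0% = plate median of compound wells and 100% = 10 µM Aha-Tn7 peptide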
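Test system: human clot-derived fibrin DD(E) complex / Quantity: 2 µM final DD(E) protein / Incubation: 10 min plus 3 h, room temperature / Measured by: fluorescence polarization / Benchmarks: high control of 10 µM Aha-Tn7 peptide / Replicates: singlicate testing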
HTRA1 inhibitor: HTRA1 (human) protease inhibition; recombinant HTRA1, FP-rhodamine activity-based probe, fluorescence polarization; inhibition, % at 5.96 µM; 340,000 tested, 0.5% active; in the data active = inhibition above about 36%;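 note: 0% = enzyme with DMSO and 100% = wells lacking enzyme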
SIAE inh: blocks human sialic acid acetylesterase; AID 1053197; SIAE FP-Rh probe binding, fluorescence polarization; 370,000 tested, 0.69% active; inhibition, % at 9.66 µM;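 active = inhibition above a cutoff: mean of compounds within the control limits plus 3 SD of those, cut at about 17% in these data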;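 note: 0% = plate median of compound wells and 100% = probe without SIAE protein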
HTRA1 inh conf: confirmation of human HTRA1 inhibitors | AID 540248 | recombinant HTRA1, FP-rhodamine activity-based probe, fluorescence polarization | shares compounds with HTRA1 inhibitor | inhibition, % at 5.96 µM | 1,600 tested, 66% active;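 active = mean inhibition over three repeats above a set limit taken from the earlier primary screen, cut at about 37% in these data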;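 note: 0% = HTRA1 with DMSO and 100% = wells lacking HTRA1; inhibitors block probe binding so polarization drops and inhibition rises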
BSA TAMRA ctr: counter-screen for TCR-CD3 interaction inhibitors: BSA probe. inhibition, % at 9.4 µM. TAMRA-labeled BSA probe fluorescence counterscreen. 1,200 tested, 10% active. shares compounds with TCR-CD3 inh; in the data active = inhibition above about 23%;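 note: 0% = buffer low control and 100% = reference high control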
TCR-CD3 conf: confirmation of human TCR-CD3 interaction inhibitors. shares compounds with TCR-CD3 inh. TAMRA-labeled TCR probe fluorescence binding assay. inhibition, % at 9.4 µM. 1,200 tested, 48% active. AID 652036
Starred values were filed as active, the others as inactive; nt = no result shown. Cut-off read from the data, not from the text of the source, unless noted: active = inhibition above about 19%; inactive = the rest.

SMILES | mABHD4 FP | Tn6 DDE FP | TCR-CD3 inh | DDE Tn7 FP inh | HTRA1 inhibitor | SIAE inh | HTRA1 inh conf | BSA TAMRA ctr | TCR-CD3 conf
COC(=O)[C@]12C[C@H](CC(=O)NCc3cccc(C(F)(F)F)c3)C(=O)N(Cc3cccc4ccccc34)C1=C[C@H](C(C)C)O[C@@H]2C1CC1 | -12 | 10 | nt | -3 | nt | 1 | nt | nt | nt
COc1ccc(C(C)=O)cc1COC(=O)c1ccc(C)c(S(=O)(=O)N2CCOCC2)c1 | -4 | -4 | -2 | 1 | -9 | -8 | nt | nt | nt
Oc1ccc(-c2csc(Nc3ncccn3)n2)cc1O | 14 | -11 | 32* | -1 | 54* | -2 | 59* | -19 | 17
Cc1ccnc(NC(c2ccccc2)c2ccc3cccnc3c2O)c1 (stereo not drawn) | 12 | 2 | -5 | 2 | 15 | 3 | nt | nt | nt
CCOc1ccc(/C=N/O)cc1 | -10 | 2 | 2 | 1 | 2 | -2 | nt | nt | nt
NNc1ccc([N+](=O)[O-])c2[nH][nH]c(=O)c12 | 54* | -6 | 50* | 3 | 52* | 5 | 49* | -18 | 106*
CC1(C(=O)NC2CCN(Cc3ccccc3)CC2)CCN1Cc1ccc2ccccc2c1 (stereo not drawn) | 1 | -4 | -3 | -3 | nt | 0 | nt | nt | nt
CCOc1cccc(/C=N/NC(=O)c2ccc3c(c2)OCCO3)c1O | -2 | -8 | -8 | -2 | -4 | 0 | nt | nt | nt
COC(=O)C1CCCN(C(=O)C2CCN(S(=O)(=O)c3ccccc3[N+](=O)[O-])CC2)C1 (stereo not drawn) | 2 | -1 | nt | 2 | nt | -7 | nt | nt | nt
CC(NC(=O)COc1ccccc1Cl)c1ccccc1 (stereo not drawn) | 0 | -4 | -3 | 9 | 10 | -8 | nt | nt | nt
COc1cccc(NC(=O)C2CCCN2C(=O)Nc2ccc(Cl)cc2)c1 (stereo not drawn) | 0 | 3 | nt | 10 | nt | -6 | nt | nt | nt
O=c1cc(-c2ccc(O)c(O)c2)oc2ccc3ccccc3c12 | 23 | -6 | 56* | 4 | 69* | 4 | 70* | -6 | 48*
Cc1[nH]n(-c2ccccc2)c(=O)c1N=Nc1ccccc1O | -53 | -7 | 28* | -56 | 43* | -6 | 31 | -4 | 20*
CCCCC(O)(c1ccc(F)cc1)C(CN1CCOCC1)c1ccc(Cl)cc1 (stereo not drawn) | -4 | 2 | 3 | 10 | -20 | 2 | nt | nt | nt
O=c1oc2ccccc2c2oc3cc(O)c(O)cc3c12 | 55* | -14 | 21* | -2 | 82* | 3 | 77* | -3 | 31*
O=C(N/N=C/c1cccnc1)c1cc(O)c(O)c(O)c1 | 22 | -5 | 32* | 1 | 45* | 1 | 12 | -6 | 20*
O=C(NNC(=O)c1ccccc1O)c1ccc(Cl)c(S(=O)(=O)N2CCc3ccccc32)c1 | -26 | -4 | 28* | -6 | 50* | -1 | 50* | -6 | 16
COc1ccc(-c2c(C)c3ccc(O)cc3oc2=O)cc1OC | -9 | -9 | 9 | 6 | -2 | -2 | nt | nt | nt
O=C(CCCN1C(=O)/C(=C/c2cccs2)SC1=S)NNC(=O)c1ccccc1O | 8 | 2 | 31* | 0 | 57* | -9 | 72* | -5 | 31*
CN(C)C(=O)[C@@H]1C[C@H]1[C@@H](NC(=O)OCc1ccccc1)c1ccccc1 | 0 | -3 | 0 | 1 | 0 | 7 | nt | nt | nt
CCn1c(SCC(=O)c2ccc(O)c(O)c2)nnc1-c1ccccc1OC | 25 | 8 | 29* | 2 | 38* | 5 | 44* | -1 | 31*
Cc1ccc2nc(-c3ccc(O)c(O)c3)cn2c1 | 14 | -3 | 54* | 6 | 45* | 12 | 74* | -3 | 28*
O=S(=O)(O)c1cc(O)c(N=Nc2ccc(O)cc2O)c2ccccc12 | -36 | 5 | 150* | 0 | 78* | 11 | 54* | 171* | 130*
O=C(CCCn1c(SCC(=O)c2ccc(O)c(O)c2)nc2ccccc2c1=O)NCC1CCCO1 (stereo not drawn) | 16 | -3 | 21* | 4 | 38* | 8 | 36* | -16 | 40*
O=C(CNCc1ccccc1[N+](=O)[O-])N1CCC2(CC1)OCCO2 | -1 | 7 | nt | 9 | nt | 4 | nt | nt | nt
SMILES | mABHD4 FP | Tn6 DDE FP | TCR-CD3 inh | DDE Tn7 FP inh | HTRA1 inhibitor | SIAE inh | HTRA1 inh conf | BSA TAMRA ctr | TCR-CD3 conf
Cc1cc(C)c(S(=O)(=O)Nc2nccs2)c(C)c1 | 5 | 7 | 0 | 3 | 0 | -6 | nt | nt | nt
O=C(N/N=C/c1ccc([N+](=O)[O-])o1)c1cc2ccccc2o1 | 29 | 3 | 9 | 0 | 28 | 7 | nt | nt | nt
Clc1ccc2c(N/N=C/c3cccnc3)ccnc2c1 | 7 | -10 | 0 | -1 | -18 | -6 | nt | nt | nt
COc1cccc(/C=C2\SC(=S)N(CCC(=O)NNC(=O)c3ccccc3OC)C2=O)c1 | 3 | 9 | 41* | -5 | 39* | 5 | 33 | 1 | 22*
CCOC(=O)C(C)N1c2cccc3cccc(c23)S1(=O)=O (stereo not drawn) | -8 | -1 | 1 | -4 | 4 | -5 | nt | nt | nt
O=C(O)c1cccc2cccc(-c3c4ccc(=O)c(O)c-4oc4c(O)c(O)ccc34)c12 | 48* | -7 | 66* | 5 | 50* | 36* | 50* | -21 | 68*
COc1ccc(CCN(C)C(=S)Nc2cccc(C)c2)cc1OC | 4 | 6 | -1 | 8 | 1 | 7 | nt | nt | nt
Oc1ccc(-c2csc(-c3cccnc3)n2)cc1O | 11 | -5 | 22* | -7 | 37* | -4 | 47* | -8 | 16
CC(=O)Oc1cc(C(=O)OCC(=O)N2CCc3ccccc3C2)cc(OC(C)=O)c1OC(C)=O | 26 | -3 | 45* | -2 | 59* | 12 | 83* | -18 | 15
O=C(N/N=C/c1c(O)ccc2ccccc12)c1ccc[n+](CCO)c1 | 11 | -2 | 26* | 4 | 52* | 7 | 50* | -10 | 17
CCn1c(CSc2nc3ccccc3s2)nnc1SCC(=O)c1ccc(O)c(O)c1 | 20 | -11 | 23* | -2 | 55* | -6 | 86* | -18 | 29*
COC(=O)c1ccc(OC(=O)CCN2c3ccccc3Sc3ccccc32)cc1 | -1 | 9 | -5 | 7 | 10 | 6 | nt | nt | nt
Cc1ccc(O)c(/C=N/NC(=O)Cc2ccc(Cl)cc2)c1 | 2 | 3 | 8 | 9 | 8 | 1 | nt | nt | nt
NC(=S)N/N=C/c1c(O)c(Br)cc2oc3c(c12)CCCC3 | 25 | 6 | 43* | 7 | 53* | 8 | 48* | -16 | 28*

High-throughput results (PubChem)
